Active and inactive are the calls of the source. No cut-off for these calls is given here.
Key:
A549 [1] = assay: Induction of apoptosis in human A549 cells assessed as caspase-9 cleavage expression at 2 to 8 uM after 24 hrs by Western blot analysis; assay type: functional, cell-based
Method in brief: (§1)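 Western blot of A549 cells treated for 24 h. Lysates in RIPA buffer were run on SDS-PAGE and transferred to PVDF. Primary antibody at 1:1000 overnight at 4 °C, secondary antibody at 1:3000-1:5000 for 1 h, ECL detection. Densitometry was normalised to GAPDH; mean ± S.E.M. from three independent experiments.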

A549 [2] = assay: Induction of apoptosis in human A549 cells assessed as low mitochondrial membrane potential at 8 uM after 12 hrs by JC-1 staining-based flow cytometric analysis (reference value: 6.3%); assay type: functional
HeLa = assay: Antiproliferative activity against human HeLa cells assessed as reduction in cell viability after 24 hrs by MTT assay; assay type: functional, cell-based
Method in brief: (§2)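 MTT colorimetric assay. Cells in log phase in medium with 10% FBS were seeded at 10⁴ cells/well and left overnight at 37 °C, 5% CO₂ to reattach. Compounds were added at 0.1, 1, 10 and 100 μM in 10% FBS for 24 h. IC50 reported as mean ± SD of three independent experiments.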

A549 [3] = assay: Induction of apoptosis in human A549 cells assessed as viable cells at 2 uM after 24 hrs by Annexin-V/PI staining based flow cytometry analysis (reference value: 91.4%); assay type: functional; settings: A549, 24 h, read-out: Activity
Method in brief: (§3)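 A549 cells seeded overnight at 37 °C, 5% CO2, then exposed to 0, 2, 4, 8 or 12 µM for 24 h (dose series) or 8 µM for 0, 12, 24, 36 h (time series). Harvested, PBS-washed, stained with Annexin V-FITC and PI in binding buffer 15 min at room temperature in the dark, analysed by flow cytometry; three independent experiments.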

NCI-H460 = assay: Antiproliferative activity against human H460 cells assessed as reduction in cell viability after 24 hrs by MTT assay; assay type: functional, cell-based; settings: NCI-H460, 24 h; method in brief: as §2
A549 [4] = assay: Induction of G2/M cell cycle arrest in human A549 cells assessed as increase in CDK1 expression at 2 to 8 uM by immunoblot analysis; assay type: functional, cell-based
Method in brief: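 A549 lysates in RIPA buffer with protease inhibitors were run on SDS-PAGE and blotted to PVDF. Membranes were probed overnight at 4 °C with primary antibody at 1:1000, then secondary antibody at 1:3000-1:5000 for 1 h, and detected by ECL. Band intensity was normalised to GAPDH. Results are mean ± S.E.M. from three independent experiments.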

A549 [5] = assay: Induction of apoptosis in human A549 cells assessed as viable cells at 8 uM after 24 hrs by Annexin-V/PI staining based flow cytometry analysis (reference value: 91.4%); assay type: functional; settings: A549, 24 h, read-out: Activity; method in brief: as §3
A549 [6] = assay: Induction of apoptosis in human A549 cells assessed as caspase-3 cleavage expression at 2 to 8 uM after 24 hrs by Western blot analysis; assay type: functional, cell-based; method in brief: as §1
A549 [7] = assay: Induction of apoptosis in human A549 cells assessed as low mitochondrial membrane potential at 12 uM after 12 hrs by JC-1 staining-based flow cytometric analysis (reference value: 6.3%); assay type: functional
A549 [8] = assay: Antitumor activity against ip dosed human A549 cells xenografted in Balb/c mouse assessed as inhibition of tumor volume by measuring fold reduction at 4 mg/kg, ip administered once every two days for 32 days relative to untreated control; assay type: functional
Method in brief: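 Female BALB/c nude mice, 5-6 weeks old, injected in the flank with 6×10^6 A549 cells in 0.1 mL ice-cold PBS. After two weeks, tumours averaging 90 mm³ were allocated by volume to 5 groups of n = 8. Drugs in DMSO were given ip once every two days, 16 doses in total; a DMSO vehicle group served as control. Tumour volume (L×S²/2) and body weight were recorded every two days; mice were killed on day 32.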

A549 [9] = assay: Cell cycle arrest in human A549 cells assessed as accumulation at G2/M phase at 8 uM after 12 hrs by RNAse A/ PI staining based flow cytometric analysis (reference value: 12.65%); assay type: functional
Method in brief: (§4)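 A549 cells at 5.0×10^4 per well were grown 12 h at 37 °C. Treatment was 0, 2, 4 or 8 µM for 24 h, or 8 µM for 0, 12, 24 or 36 h. Cells were fixed in 70% ethanol at −20 °C for at least 12 h, then stained in PBS with 0.1 mg/mL RNase A and 5 µg/mL PI. At least 10,000 events per sample were collected by flow cytometry to give G0/G1, S and G2/M percentages.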

[10] = biological target: T1, Epidermal growth factor receptor (Homo sapiens, UniProt P00533); assay: Inhibition of EGFR signalling in human A549 cells assessed as reduction in ERK phosphorylation after 24 hrs by Western blot analysis; assay type: cell-based
T1 sequence (P00533 whole entry): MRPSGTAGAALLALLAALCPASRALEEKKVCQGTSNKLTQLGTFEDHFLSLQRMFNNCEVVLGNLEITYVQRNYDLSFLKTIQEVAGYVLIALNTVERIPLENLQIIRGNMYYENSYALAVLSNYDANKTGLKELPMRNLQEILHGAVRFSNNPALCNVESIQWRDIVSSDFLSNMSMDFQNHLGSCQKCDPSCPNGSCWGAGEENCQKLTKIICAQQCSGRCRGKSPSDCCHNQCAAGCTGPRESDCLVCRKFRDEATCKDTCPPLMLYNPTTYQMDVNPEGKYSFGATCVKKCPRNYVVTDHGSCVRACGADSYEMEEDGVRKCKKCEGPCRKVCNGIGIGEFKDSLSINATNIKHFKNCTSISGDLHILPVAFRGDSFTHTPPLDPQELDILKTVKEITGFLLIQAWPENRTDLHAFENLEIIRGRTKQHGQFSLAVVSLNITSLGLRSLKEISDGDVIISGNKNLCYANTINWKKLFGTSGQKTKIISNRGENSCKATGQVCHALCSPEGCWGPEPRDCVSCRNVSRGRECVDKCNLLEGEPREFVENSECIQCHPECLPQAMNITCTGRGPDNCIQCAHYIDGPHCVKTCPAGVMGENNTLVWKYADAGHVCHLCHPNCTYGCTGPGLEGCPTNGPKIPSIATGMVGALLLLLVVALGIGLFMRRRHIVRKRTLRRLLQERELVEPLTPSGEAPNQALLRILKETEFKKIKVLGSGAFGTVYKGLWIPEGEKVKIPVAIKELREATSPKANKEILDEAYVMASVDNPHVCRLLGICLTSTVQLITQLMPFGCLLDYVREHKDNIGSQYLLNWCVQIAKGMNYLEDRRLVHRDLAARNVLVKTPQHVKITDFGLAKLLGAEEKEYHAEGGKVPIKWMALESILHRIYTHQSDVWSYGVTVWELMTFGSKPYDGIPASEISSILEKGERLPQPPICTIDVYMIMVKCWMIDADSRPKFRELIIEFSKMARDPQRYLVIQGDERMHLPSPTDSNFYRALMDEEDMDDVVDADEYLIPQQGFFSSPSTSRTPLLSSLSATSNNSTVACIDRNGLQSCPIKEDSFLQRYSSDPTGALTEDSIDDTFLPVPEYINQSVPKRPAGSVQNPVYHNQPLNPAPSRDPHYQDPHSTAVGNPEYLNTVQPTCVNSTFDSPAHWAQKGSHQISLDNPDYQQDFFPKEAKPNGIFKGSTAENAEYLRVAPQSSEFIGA
Method in brief: (§5)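 A549 cells in 6-well plates were lysed in RIPA buffer with protease inhibitors on ice for 30 min and cleared at 4 °C. Protein was quantified by BCA, run on SDS-PAGE and transferred to PVDF. Membranes were blocked with milk, probed with primary antibody (1:1000) overnight at 4 °C, then secondary antibody (1:3000-1:5000) 1 h at RT. Detection by ECL; band densitometry normalised to GAPDH (β-actin also used). Three independent experiments.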

A549 [11] = assay: Induction of apoptosis in human A549 cells assessed as reduction in caspase-3 expression at 2 to 8 uM after 24 hrs by Western blot analysis; assay type: functional, cell-based; method in brief: as §5
A549 [12] = assay: Cell cycle arrest in human A549 cells assessed as accumulation at S phase at 8 uM after 24 hrs by RNAse A/ PI staining based flow cytometric analysis (reference value: 19.66%); assay type: functional; method in brief: as §4
A549 [13] = assay: Cell cycle arrest in human A549 cells assessed as accumulation at G2/M phase at 8 uM after 24 hrs by RNAse A/ PI staining based flow cytometric analysis (reference value: 9.47%); assay type: functional; method in brief: as §4
[14] = biological target: T1, Epidermal growth factor receptor; assay: Inhibition of C-terminal His-tagged N-terminal GST-tagged human EGFR (668 to 1210 residues) expressed in baculovirus infected Sf9 cells after 30 mins in presence of gamma-[32p-ATP] binding assay
A549 [15] = assay: Induction of apoptosis in human A549 cells assessed as late apoptotic cells at 4 uM after 24 hrs by Annexin-V/PI staining based flow cytometry analysis (reference value: 5.69%); assay type: functional
A549 [16] = assay: Induction of apoptosis in human A549 cells assessed as early apoptotic cells at 2 uM after 24 hrs by Annexin-V/PI staining based flow cytometry analysis (reference value: 1.15%); assay type: functional
A549 [17] = assay: Cell cycle arrest in human A549 cells assessed as accumulation at G2/M phase at 8 uM after 24 hrs by RNAse A/ PI staining based flow cytometric analysis (reference value: 12.65%); assay type: functional; method in brief: as §4
A549 [18] = assay: Induction of apoptosis in human A549 cells assessed as early apoptotic cells at 4 uM after 24 hrs by Annexin-V/PI staining based flow cytometry analysis (reference value: 1.15%); assay type: functional

`CC(C)=CC[C@@H](OC(=O)/C=C\C(=O)c1ccc(F)cc1)C1=CC(=O)c2c(O)ccc(O)c2C1=O` was tested. Which Activity (A549 [1]) did it give?
Its Activity is “Active”.

And the Activity (A549 [2])?
Its Activity is 39.3%.

What about the IC50 (HeLa) of the same molecule?
Its IC50 is 7.93 µM.

What about the viability at 2 µM (A549 [3]) of the same molecule?
The viability at 2 µM was 83.7%.

And the IC50 (NCI-H460)?
The IC50 was 5.61 µM.

And the Activity (A549 [4])?
Its Activity is “Active”.

What about the viability at 8 µM (A549 [5]) of the same molecule?
Its viability at 8 µM is 30.6%.

What about the Activity (A549 [6]) of the same molecule?
Its Activity is “Active”.

And the Activity (A549 [7])?
Its Activity is 58.7%.

And the “fold change (FC)” value (A549 [8])?
The value was 6.

What about the Activity (A549 [9]) of the same molecule?
Its Activity is 19.4%.

And the inhibition [10]?
Its inhibition is “Dose-dependent effect”.

What about the Activity (A549 [11]) of the same molecule?
Its Activity is “Active”.

And the Activity (A549 [12])?
The Activity was 23.66%.

And the Activity (A549 [13])?
Its Activity is 33.01%.

And the IC50 [14]?
Its IC50 is 0.0227 µM.

And the Activity (A549 [15])?
Its Activity is 10.6%.

What about the Activity (A549 [16]) of the same molecule?
The Activity was 4.62%.

And the Activity (A549 [17])?
The Activity was 33.75%.

And the Activity (A549 [18])?
Its Activity is 17.6%.

Source: ChEMBL document CHEMBL4406881, “Design, synthesis and biological evaluation of benzoylacrylic acid shikonin ester derivatives as irreversible dual inhibitors of tubulin and EGFR” (Bioorg Med Chem, 2019)
